Columns and labels:
[1] = tested on: MH-14 cells carrying stably replicating HCV sub genomic replicon gt 1b; test: HCV RNA by quantitative RT-PCR in reporter free MH-14 cells; type: cell-based, Hepatitis C virus genotype 1b; conditions: Hepatitis C virus, GT1B, MH14, read-out: EC50, HCV RNA in MH-14 cells
[2] = biological target: HCV NS5B polymerase (NS5BCΔ21) (Hepatitis C virus genotype 1b, UniProt Q9WMX2); test: NS5B RdRp primer-dependent elongation assay; type: biochemical; conditions: 50 µM, preliminary assay, data not shown
HCV NS3 helicase (NS3h) = HCV NS3 helicase (NS3h) (Hepatitis C virus genotype 1b, UniProt Q9WMX2); test: Molecular beacon based NS3 helicase assay; type: biochemical; conditions: concentrations as high as 500 µM, data not shown
[3] = tested on: HCV IRES mediated translation; test: HCV IRES mediated translation dual luciferase reporter assay in Huh7.5 cells; type: cell-based, Hepatitis C virus; conditions: data not shown
cyclooxygenase-2 = test: Host-factor reporter assay pCOX-2-FLuc in MH-14 cells; type: cell-based; conditions: 5, 10 and 25 µM, 48 h
Outline: (§1)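 MH-14 hepatoma cells stably carrying an HCV gt 1b subgenomic replicon were transfected with 300 ng of the gene-specific luciferase reporter plasmid. At 16 h post-transfection, cells were exposed to test compound or to DMSO as control for 48 h. Luciferase activity was then read, with transfection efficiency normalised to Renilla luciferase expression.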

heme oxygenase-1 = test: Host-factor reporter assay pHO-1-Luc in MH-14 cells; type: cell-based; conditions: 5, 10 and 25 µM, 48 h
Outline: as §1

[4] = tested on: interferon-stimulated response element; test: Host-factor reporter assay pISRE-Luc in MH-14 cells; type: cell-based; conditions: 5, 10 and 25 µM, 48 h
Outline: as §1

[5] = tested on: anti-oxidant response element; test: Host-factor reporter assay p3xARE-Luc in MH-14 cells; type: cell-based; conditions: 5, 10 and 25 µM, 48 h
Outline: as §1

In the case of c1ccc(Cn2c(-c3ccccc3)cc3c2CCCC3)cc1 [Compound 39], the EC50 [1] is reported as 3.13 µM, the “Inhibition of NS5B RdRp activity” value [2] is reported as “no effect” and the “Inhibition of NS3 helicase unwinding of a DNA substrate” value (HCV NS3 helicase (NS3h)) is reported as “no effect”. For the same molecule, the “Effect on HCV IRES mediated translation” value [3] was “no effect”, the “Effect on cyclooxygenase-2 reporter” value (cyclooxygenase-2) was “no effect” and the “Effect on heme oxygenase-1 reporter” value (heme oxygenase-1) was “no effect”. The “Effect on interferon-stimulated response element reporter” value [4] was “no effect” and the “Effect on anti-oxidant response element reporter” value [5] was “no effect”.

Reference: PMC5557381 (European journal of medicinal chemistry, 2015)
